Measurements from ChEMBL document CHEMBL1129261, “De novo antimicrobial peptides with low mammalian cell toxicity” (1996).
Values after ≈ are worked out from the molar mass of the structure shown.

Key:
Escherichia coli = assay: Compound was evaluated for antibacterial activity against Escherichia coli; assay type: functional
Outline: (§1)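 Broth microdilution MIC against E. coli ATCC 25922, P. aeruginosa ATCC 27853, S. aureus ATCC 25723. Cultures grown to midlog phase in nutrient broth, standardized to 0.5 McFarland, diluted to 5 × 10^4 cells per well. Equal volume of peptide added, 1:2 serial dilutions giving 256-2 µg/mL in medium. MIC is the lowest concentration with no turbidity […]. Median of three to seven tests.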

Pseudomonas aeruginosa = assay: Compound was evaluated for antibacterial activity against Pseudomonas aeruginosa; assay type: functional; outline: as §1
Homo sapiens = species: Homo sapiens; assay: Compound was measured for sublethal concentrations (uM) in Human erythrocytes; assay type: functional
Outline: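 Human erythrocytes (1 × 10^5 per well) incubated at 37 °C for 30 min with peptide. Peptide was dissolved in serum-free MEM and diluted 2-fold serially. Sublethal concentration is the highest dilution […]. A "greater than" entry means slight hemolysis at the highest concentration tested.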

Mus musculus = species: Mus musculus; assay: (§2) Compound was tested for sublethal concentrations in 3T3 mouse fibroblast lysis.; assay type: functional
Outline: (§3)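 Mouse 3T3 fibroblast monolayers, 1 day old (about 1 × 10^4 cells/well), in MEM. Peptide applied as 2-fold serial dilutions in MEM, 30 min at 37 °C alongside untreated controls. Cells then stained with 0.2% trypan blue and viewed by light microscopy. Sublethal dose is the highest dilution in which only 1-10 adherent cells stay unstained.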

Staphylococcus aureus = assay: Compound was evaluated for antibacterial activity against Staphylococcus aureus; assay type: functional; outline: as §1
NIH3T3 = assay: as §2; assay type: functional, cell-based; outline: as §3

| Molecule | MIC (Escherichia coli) | MIC (Pseudomonas aeruginosa) | Concentration (Homo sapiens) | Concentration (Mus musculus) | MIC (Staphylococcus aureus) | Concentration (NIH3T3) |
| --- | --- | --- | --- | --- | --- | --- |
| CC(C)C[C@H](NC(=O)[C@H](CCCCN)NC(=O)[C@H](CCCCN)NC(=O)[C@H](C)NC(=O)[C@H](CC(C)C)NC(=O)[C@H](CCCCN)NC(=O)[C@H](C)NC(=O)[C@H](CC(C)C)NC(=O)[C@H](CCCCN)NC(=O)[C@H](CCCCN)NC(=O)[C@H](C)NC(=O)[C@H](CC(C)C)NC(=O)[C@H](CCCCN)NC(=O)[C@H](C)NC(=O)[C@H](CC(C)C)NC(=O)[C@H](CCCCN)NC(=O)[C@H](CCCCN)NC(=O)[C@H](C)NC(=O)[C@H](CC(C)C)NC(=O)[C@@H](N)CCCCN)C(=O)N[C@@H](C)C(=O)O | 4 µM (≈ 9.11 µg/mL) | 4 µM (≈ 9.11 µg/mL) | > 250 µM | 11 µM | 4 µM (≈ 9.11 µg/mL) | – |
| CC(C)C[C@H](NC(=O)[C@H](C)NC(=O)[C@H](CCCCN)NC(=O)[C@H](CC(C)C)NC(=O)[C@H](C)NC(=O)[C@H](CCCCN)NC(=O)[C@H](CCCCN)NC(=O)[C@H](CC(C)C)NC(=O)[C@H](C)NC(=O)[C@H](CCCCN)NC(=O)[C@H](CC(C)C)NC(=O)[C@H](C)NC(=O)[C@H](CCCCN)NC(=O)[C@H](CCCCN)NC(=O)[C@H](CC(C)C)NC(=O)[C@H](C)NC(=O)[C@H](CCCCN)NC(=O)[C@H](CC(C)C)NC(=O)[C@H](C)NC(=O)[C@@H](N)CCCCN)C(=O)N[C@@H](CCCCN)C(=O)O | 4 µM (≈ 9.11 µg/mL) | 4 µM (≈ 9.11 µg/mL) | – | – | 8 µM (≈ 18.2 µg/mL) | 11 µM |
| CC(C)C[C@H](NC(=O)[C@H](CCCCN)NC(=O)[C@H](C)NC(=O)[C@H](CC(C)C)NC(=O)[C@H](CCCCN)NC(=O)[C@H](CCCCN)NC(=O)[C@H](C)NC(=O)[C@H](CC(C)C)NC(=O)[C@H](CCCCN)NC(=O)[C@H](C)NC(=O)[C@H](CC(C)C)NC(=O)[C@H](CCCCN)NC(=O)[C@H](CCCCN)NC(=O)[C@H](C)NC(=O)[C@H](CC(C)C)NC(=O)[C@H](CCCCN)NC(=O)[C@H](C)NC(=O)[C@H](CC(C)C)NC(=O)[C@@H](N)CCCCN)C(=O)N[C@@H](C)C(=O)N[C@@H](CCCCN)C(=O)O | 4 µM (≈ 9.11 µg/mL) | 4 µM (≈ 9.11 µg/mL) | > 520 µM | 9 µM | 4 µM (≈ 9.11 µg/mL) | – |
| CC(C)C[C@H](NC(=O)[C@H](CCCCN)NC(=O)[C@H](C)NC(=O)[C@H](CC(C)C)NC(=O)[C@H](CCCCN)NC(=O)[C@H](CCCCN)NC(=O)[C@H](C)NC(=O)[C@H](CC(C)C)NC(=O)[C@H](CCCCN)NC(=O)[C@H](C)NC(=O)[C@H](CC(C)C)NC(=O)[C@@H](N)CCCCN)C(=O)N[C@@H](C)C(=O)N[C@@H](CCCCN)C(=O)O | 6 µM (≈ 9.14 µg/mL) | 6 µM (≈ 9.14 µg/mL) | > 750 µM | > 517 µM | 6 µM (≈ 9.14 µg/mL) | – |
| CC[C@H](C)[C@H](NC(=O)CN)C(=O)NCC(=O)N[C@@H](C)C(=O)N[C@H](C(=O)N[C@@H](CC(C)C)C(=O)N[C@@H](CCCCN)C(=O)N[C@H](C(=O)N[C@@H](CC(C)C)C(=O)N[C@H](C(=O)N[C@H](C(=O)NCC(=O)N[C@@H](CC(C)C)C(=O)N1CCC[C@H]1C(=O)N[C@@H](C)C(=O)N[C@@H](CC(C)C)C(=O)N[C@H](C(=O)N[C@@H](CO)C(=O)N[C@@H](Cc1c[nH]c2ccccc12)C(=O)N[C@H](C(=O)N[C@@H](CCCCN)C(=O)N[C@@H](CCCNC(=N)N)C(=O)N[C@@H](CCCCN)C(=O)N[C@@H](CCCNC(=N)N)C(=O)N[C@@H](CCC(N)=O)C(=O)N[C@@H](CCC(N)=O)C(N)=O)[C@@H](C)CC)[C@@H](C)CC)[C@@H](C)O)[C@@H](C)O)C(C)C)C(C)C | – | – | 1 µM | 1 µM | – | – |
| H-GIGKFLHSAKKFGKAFVGEIMNS-NH2 | 10 µM | 5 µM | > 460 µM | 60 µM | 19 µM | – |
| H-KAAKKAAKAAKKAA-OH | 47 µM | – | > 670 µM | > 525 µM | > 256 µM | – |
| H-KAAKKAAKAAKKAAKAAKKAA-OH | 8 µM | – | > 1630 µM | > 440 µM | 8 µM | – |
| H-KLAKKLA-OH | > 100 µM | > 100 µM | – | – | > 100 µM | – |
| H-KLAKKLAKLAKKLA-OH | 6 µM | 3 µM | > 750 µM | > 272 µM | 6 µM | – |
| H-KLAKLAK-OH | > 95 µM | > 95 µM | – | – | > 95 µM | – |
| H-KLGKKLGKLGKKLG-OH | 22 µM | – | > 780 µM | – | 22 µM | – |
| H-KLGKKLGKLGKKLGKLGKKLG-OH | 4 µM | 4 µM | > 570 µM | > 393 µM | 4 µM | – |
